The list is not random: actives were taken first. Their share in the collection is about 2.1%.
PKA-R1A act = PKA-R1A complex activation; P00514+P68181; 340,000 tested, 0.083% active; activation, % at 11.4 µM; AID 504707; PKA-R1A dissociation, Cy5-IP20 fluorescence polarization; scaled: DMSO 0%, 113 µM cGMP 100%;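 active = percent activation above the mean of all tested compounds plus 3 SD, cut at about 19% in these data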;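 also: higher means more PKAc released from R1A so a rise in polarization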
bovine MsrA act = activators of bovine methionine sulfoxide reductase A; purified bovine MsrA, absorbance read-out; activation, % at 10.6 µM; 360,000 tested, 0.3% active; AID 602163; in the data active = activation above about 7.5%;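 also: 0% = vehicle and 100% = reference activator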
MsrA inhibitor = inhibits bovine methionine sulfoxide reductase A; purified bovine MsrA, absorbance read-out; inhibition, % at 15.5 µM; 360,000 tested, 0.75% active; in the data active = inhibition above about 4.5%;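 also: 0% = vehicle wells with enzyme and 100% = reference inhibitor wells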
PKA-R2B activ = activators of human PKA-R2B complex | PKA-R2B holoenzyme dissociation, Cy5-IP20 fluorescence polarization; R2B truncated from residue 108, S112A mutant; 0% DMSO only, 100% 113 µM cGMP | activation, % at 11.4 µM | 340,000 tested, 0.079% active | AID 504700;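 active = activation above a cutoff set at the mean over all compounds plus 3 SD, cut at about 18% in these data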;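 also: higher means more holoenzyme dissociation and a rise in polarization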
Target sequence (P31323 whole entry, looked up, other chains not shown, the tested form may be a part): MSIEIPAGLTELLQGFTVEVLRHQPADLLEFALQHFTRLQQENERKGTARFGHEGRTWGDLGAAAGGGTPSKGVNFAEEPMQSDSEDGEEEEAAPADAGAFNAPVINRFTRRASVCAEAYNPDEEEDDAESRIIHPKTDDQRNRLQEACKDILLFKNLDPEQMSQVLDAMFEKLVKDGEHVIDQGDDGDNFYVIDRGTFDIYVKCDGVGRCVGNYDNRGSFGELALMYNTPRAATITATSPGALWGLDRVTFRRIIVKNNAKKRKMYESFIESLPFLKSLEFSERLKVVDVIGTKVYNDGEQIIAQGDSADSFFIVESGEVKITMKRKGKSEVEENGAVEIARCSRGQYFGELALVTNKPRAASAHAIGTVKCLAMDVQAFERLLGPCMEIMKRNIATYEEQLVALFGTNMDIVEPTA
VIM-2 inh = inhibitors of Pseudomonas aeruginosa VIM-2 metallo-beta-lactamase | AID 1527 | inhibition, % at 5.6 µM | 290,000 tested, 0.89% active | purified VIM-2, nitrocefin hydrolysis, epi-absorbance fluorescence;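 active = inhibition above the mean of all tested compounds plus 3 SD, cutoff set per screening run, cut at about 7.5% in these data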;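 also: red hydrolysis product quenches plate fluorescence so inhibitors raise well fluorescence; 0% = enzyme with DMSO and 100% = DMSO without enzyme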
IMP-1 inh = inhibitors of Pseudomonas aeruginosa IMP-1 metallo-beta-lactamase. inhibition, % at 5.6 µM. AID 1556. 290,000 tested, 0.45% active. purified IMP-1, nitrocefin hydrolysis, epi-absorbance fluorescence;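 active = inhibition above the mean plus 3 SD of all compounds in the same screening run, cut at about 4.5% in these data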;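 also: 0% = IMP-1 with DMSO and 100% = DMSO wells lacking enzyme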
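assay system = purified recombinant IMP-1 metallo-beta-lactamase enzyme | schedule = 15 min preincubation plus 25 min reaction at 25 °C | signal = Epi-absorbance fluorescence, 480 nm excitation, 530 nm emission | read-out basis = percent inhibition from optical density relative to buffer-blank wells | controls = IMP-1 with DMSO as 0%, enzyme-free DMSO as 100%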
* hit, by the source's call; . = no result shown.

SMILES | PKA-R1A act | bovine MsrA act | MsrA inhibitor | PKA-R2B activ | VIM-2 inh | IMP-1 inh
COC1=C(c2ccccc2)C(=O)c2ccccc2C1=O | -9 | -2 | 4 | -3 | -1 | -2
Cc1ccc(N2C=Nc3ccc(C)c4nc(C)cc2c34)cc1 | -10 | -1 | 1 | -3 | 11* | -1
CN(C)Cc1c(C(C)(C)O)[nH]c2cc(F)ccc12 | . | . | -1 | . | . | .
COc1ccc(-c2cc(C3CC3)nc(N)c2C#N)cc1 | -15 | -8 | 0 | 2 | 8.8* | -1
COc1cc(-c2cc(=O)c3ccccc3o2)ccc1O | -4 | -14 | 2 | 8 | 9.5* | -2
CNC[C@H](CC1CCCCC1)NC[C@H](Cc1ccccc1)NCCC12CC3CC(CC(C3)C1)C2 | 2 | -5 | 0 | 9 | 2 | 16*
Cc1cc(C)c(S(=O)(=O)N2CCOC2CNC(=O)C(=O)NCCCn2ccnc2)c(C)c1 (stereo unspecified) | -2 | -2 | 1 | 1 | -2 | 7.0*
CCN1CCCC1CN(Cc1cc2ccc(C)cc2[nH]c1=O)C(=S)Nc1ccc(F)cc1 (stereo unspecified) | -1 | -7 | 0 | -5 | 10* | 0
CC(C)[C@H](NC(=O)c1ccc(Cl)cc1Cl)C(=O)N1CCC[C@H]1C(=O)NCCc1ccccc1Cl | . | . | 0 | . | . | .
Cc1ccccc1NC(=O)c1cc2c(=O)n3cccc(C)c3nc2s1 | 0 | -4 | 0 | 0 | 9.2* | -2
CCCCC(=O)NC(=S)Nc1ccccc1C(=O)Nc1ccccc1 | -10 | -1 | 0 | -5 | 0 | 13*
OC[C@@H]1CN(CCN2CCOCC2)C[C@H](n2cnc3c(NCc4ccco4)ncnc32)O1 | . | -2 | 0 | . | . | .
COc1ccc(/C=C/C(=O)Nc2ccc(OC)nc2)cc1 | -15 | -5 | 5 | -4 | -2 | -3
Cc1ccc(OCc2nc3ccccc3n2C(C)C(=O)Nc2c(C)cccc2C)cc1 (stereo unspecified) | . | . | 0 | . | . | .
C#CCNC(=O)C[C@H]1C[C@@]2(C(=O)OC)C(=C[C@H](C(C)(C)C)O[C@@H]2C)N(CCc2ccc(OC)c(OC)c2)C1=O | . | . | 1 | . | . | .
CCOc1ccccc1NC(=O)CCS(=O)(=O)c1ccc(Br)cc1 | -15 | -4 | -1 | -9 | -4 | 18*
CC(=O)N1CCc2cc(S(=O)(=O)CCC(=O)NCc3ccc(F)cc3)ccc21 | -1 | -6 | 2 | -3 | -2 | -3
Cn1nc(-c2ccc(Cl)cc2)c2cc(C(=O)N3CCN(C(=O)c4ccco4)CC3)sc21 | 10 | -1 | -1 | 1 | 0 | 1
COc1cc(/C=N/NC(=O)c2cccc(N3CCCC3=O)c2)ccc1O | 9 | -4 | 5.4* | 0 | -2 | -3
COc1cc(/C(C)=N/NC(=O)c2ccc(CSc3nncn3C)cc2)cc(OC)c1OC | -6 | 3 | 1 | 2 | -3 | -2
COc1cc(NC(=O)CC[C@H]2O[C@@H](n3cnc4c(NC(=O)c5ccccc5)ncnc43)[C@H](O)[C@@H]2O)cc(OC)c1OC | . | -1 | 0 | . | . | .
Cn1c2ccc(F)cc2c2nc3ccccc3nc21 | 8 | -2 | 2 | -1 | 7.9* | -3
CCOC(=O)C1C(=O)C=C(C)C(C(=O)OCC)C1c1cccc([N+](=O)[O-])c1 (stereo unspecified) | -7 | 1 | 4.6* | 1 | -1 | 0
COC(=O)c1cc2c(c3c4cc(C)ccc4n(S(=O)(=O)c4cccc(C)c4)c13)C(=O)N(C)C2 | . | . | 0 | . | . | .
COc1ccc(NC(=O)Nc2ccc3c(c2)C(=O)N([C@H](C)CO)C[C@H](C)[C@@H](CN(C)C(=O)Nc2ccccc2)O3)cc1 | -4 | -4 | 0 | 7 | . | .
SMILES | PKA-R1A act | bovine MsrA act | MsrA inhibitor | PKA-R2B activ | VIM-2 inh | IMP-1 inh
Cc1cc(C)n2c3c(c(C#N)c2n1)CCCC3 | -3 | -2 | 2 | 4 | 7.7* | -8
Cc1cccc(C)c1-n1nnnc1C(c1ccccc1OC(F)(F)F)N1CCN(C/C=C/c2ccccc2)CC1 (stereo unspecified) | . | -3 | 1 | . | . | .
COc1cc(C(=O)Nc2cccc(S(=O)(=O)N3CCCC3)c2)c([N+](=O)[O-])cc1OC | -5 | -2 | 4.6* | -7 | . | .
C1=C(c2cc3ccccc3cn2)CCCC1 | 8 | -3 | 1 | 7 | . | .
O=C(CN1C(=O)S/C(=C\c2ccc(-c3cc(C(=O)O)ccc3Cl)o2)C1=O)Nc1ccc2c(c1)OCO2 | -12 | 0 | 1 | -7 | -2 | 17*
Cc1ccccc1-n1nc2c(c1NC(=O)c1c(-c3ccccc3Cl)noc1C)CSC2 | -1 | -4 | 0 | -1 | -2 | 44*
S=C(NCCN1CCOCC1)N/N=C/c1cccs1 | -3 | -5 | 4 | 0 | -2 | -4
C=CCn1c(O)c(CN2CCCCC2)c(C)c(C#N)c1=O | 10 | -4 | 2 | -2 | -1 | -3
COc1ccc(Nc2ccc3c(c2)=NC2(CCCCC2)[N+]=3[O-])cc1 | -10 | 5 | 15* | 3 | -2 | -4
CC(=O)c1ccc(NC(=O)c2cccc(N3C(=O)c4ccccc4C3=O)c2)cc1 | -6 | -10 | . | -2 | 0 | 7.7*
C(=N\Nc1nc2ccccc2s1)/c1cccs1 | -10 | -3 | 4 | -1 | -3 | -4
Cc1ccc2occ(/C=N/NC(=O)c3ccccc3Br)c(=O)c2c1 | -8 | -6 | 1 | -2 | -6 | 5.2*
COc1cc(/C=N/NC(=O)c2sc(N)c(C#N)c2C)ccc1O | -1 | -16 | 8.4* | 2 | -4 | -3
CCOc1ccc(NC(=O)CCS(=O)(=O)c2ccc(Br)cc2)cc1 | 8 | 0 | 0 | 10 | -3 | 16*
O=C(CN1C(=O)NC2(CCCCC2)C1=O)N1CCN(S(=O)(=O)c2ccc(F)cc2)CC1 | 3 | -1 | -1 | -2 | . | .
N#C/C(=C(/O)CSc1n[nH]c(N)n1)c1nc2ccccc2[nH]1 | 2 | -5 | 3 | 2 | -4 | -3
CC(=O)Nc1ccc(S(=O)(=O)N(C#N)c2nc(N(C)C)nc(N(C)C)n2)cc1 | -1 | -2 | -1 | -6 | 1 | -1
CCC1CCCCN1CCCNC(=O)c1c(O)nc2c(C)cccn2c1=O (stereo unspecified) | -3 | -2 | 1 | 7 | 9.6* | -1
Cc1cc(C)c2c(c1)[C@@H]1C=CC[C@@H]1[C@H](c1ccc(S(=O)(=O)N3CCOCC3)cc1)N2 | 1 | -5 | 0 | -9 | -1 | 8.1*
O=C(O)C1CCN(C(=O)Cc2ccccc2)CC1 | 7 | -5 | 0 | -5 | -4 | -3
N#C/C(=C/c1ccc(Br)o1)C(N)=S | . | . | . | . | -3 | 0
CCCN1C(=O)S/C(=C\c2ccc(N3CCOCC3)o2)C1=O | -1 | 0 | 1 | 6 | -4 | 5.9*
CCCNC(=O)C1(C)CCN1C(=O)C/C=C/c1ccccc1 (stereo unspecified) | . | -10 | -1 | . | . | .
CCOC(=O)c1c(N)sc(C(N)=O)c1C | -8 | -9 | 1 | -6 | 0 | -3
COc1ccccc1-c1cnc(C(O)c2ccc(C)cc2)[nH]1 (stereo unspecified) | . | -1 | -1 | . | . | .

Compound activity deposited in PubChem BioAssay by The Scripps Research Institute Molecular Screening Center.
